In ChEMBL document CHEMBL4673384, “Studying Histone Deacetylase Inhibition and Apoptosis Induction of Psammaplin A Monomers with Modified Thiol Group” (ACS Med Chem Lett, 2021):
Each block holds one molecule with its values, some of them ahead of it. The source made the active and inactive calls. The rule behind the calls is not given here.

What was measured:
Histone deacetylase 2 = Histone deacetylase 2 (Homo sapiens, UniProt Q92769); test: Inhibition of HDAC2 in human HL-60 cells assessed as increase in Ac-H3 level at 0.5 to 2 uM incubated for 24 hrs by Western blot analysis; assay type: cell-based; settings: dose 0.5-2 µM
Chain of Histone deacetylase 2 (Q92769 whole entry): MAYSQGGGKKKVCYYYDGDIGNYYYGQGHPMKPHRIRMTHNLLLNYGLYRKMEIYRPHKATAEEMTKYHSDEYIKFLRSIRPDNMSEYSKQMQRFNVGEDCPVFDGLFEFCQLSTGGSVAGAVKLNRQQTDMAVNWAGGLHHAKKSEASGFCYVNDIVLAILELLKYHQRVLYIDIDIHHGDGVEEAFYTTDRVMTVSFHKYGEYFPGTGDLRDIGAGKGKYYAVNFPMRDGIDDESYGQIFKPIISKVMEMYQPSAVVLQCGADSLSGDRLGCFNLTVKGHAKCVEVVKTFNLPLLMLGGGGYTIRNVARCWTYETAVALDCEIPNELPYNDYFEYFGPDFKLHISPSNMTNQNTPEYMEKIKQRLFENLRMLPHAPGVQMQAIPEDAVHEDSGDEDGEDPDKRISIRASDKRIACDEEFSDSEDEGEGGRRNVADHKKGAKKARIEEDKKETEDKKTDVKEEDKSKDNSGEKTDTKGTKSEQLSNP
Procedure, shortened: (§1)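 Compound given to HL-60 cells for 24 h at the stated concentrations, then lysed. Acetyl-histone H3 and acetyl-α-tubulin levels were read by Western blot, with total H3, α-tubulin or β-actin as references.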

HL-60 [1] = test: Induction of apoptosis in human HL-60 cells assessed as late apoptotic cells at 1 uM incubated for 24 hrs by propidium iodide and annexin-V FITC staining based FACS analysis (reference value: 4.8 %); assay type: functional
HL-60 [2] = test: Induction of apoptosis in human HL-60 cells assessed as necrotic cells at 1 uM incubated for 24 hrs by propidium iodide and annexin-V FITC staining based FACS analysis (reference value: 0.3 %); assay type: functional
HL-60 [3] = test: Induction of apoptosis in human HL-60 cells assessed as early apoptotic cells at 2 uM incubated for 24 hrs by propidium iodide and annexin-V FITC staining based FACS analysis (reference value: 2.8 %); assay type: functional
HL-60 [4] = test: Induction of apoptosis in human HL-60 cells assessed as late apoptotic cells at 0.5 uM incubated for 24 hrs by propidium iodide and annexin-V FITC staining based FACS analysis (reference value: 4.8 %); assay type: functional
HL-60 [5] = test: Induction of apoptosis in human HL-60 cells assessed as cleavage of PARP at 0.5 to 2 uM after 24 hrs Western blot analysis; assay type: functional, cell-based; settings: dose 0.5-2 µM
Procedure, shortened: (§2)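 HL-60 cells were treated for 24 h at the indicated concentrations, then analysed by Western blot. Blots were probed for cleavage of PARP and caspase-3, -8 and -9. Ac-H3, Ac-α-tubulin and β-actin were also detected, with β-actin as the loading reference.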

[6] = molecular target: T1, Protein deacetylase HDAC6 (Homo sapiens) (UniProt Q9UBN7); test: Inhibition of HDAC6 in human HL-60 cells assessed as increase in acetylated alpha tubulin level at 0.5 uM after 24 hrs by Western blot analysis; assay type: cell-based; procedure, shortened: as §1
T1 sequence (whole entry): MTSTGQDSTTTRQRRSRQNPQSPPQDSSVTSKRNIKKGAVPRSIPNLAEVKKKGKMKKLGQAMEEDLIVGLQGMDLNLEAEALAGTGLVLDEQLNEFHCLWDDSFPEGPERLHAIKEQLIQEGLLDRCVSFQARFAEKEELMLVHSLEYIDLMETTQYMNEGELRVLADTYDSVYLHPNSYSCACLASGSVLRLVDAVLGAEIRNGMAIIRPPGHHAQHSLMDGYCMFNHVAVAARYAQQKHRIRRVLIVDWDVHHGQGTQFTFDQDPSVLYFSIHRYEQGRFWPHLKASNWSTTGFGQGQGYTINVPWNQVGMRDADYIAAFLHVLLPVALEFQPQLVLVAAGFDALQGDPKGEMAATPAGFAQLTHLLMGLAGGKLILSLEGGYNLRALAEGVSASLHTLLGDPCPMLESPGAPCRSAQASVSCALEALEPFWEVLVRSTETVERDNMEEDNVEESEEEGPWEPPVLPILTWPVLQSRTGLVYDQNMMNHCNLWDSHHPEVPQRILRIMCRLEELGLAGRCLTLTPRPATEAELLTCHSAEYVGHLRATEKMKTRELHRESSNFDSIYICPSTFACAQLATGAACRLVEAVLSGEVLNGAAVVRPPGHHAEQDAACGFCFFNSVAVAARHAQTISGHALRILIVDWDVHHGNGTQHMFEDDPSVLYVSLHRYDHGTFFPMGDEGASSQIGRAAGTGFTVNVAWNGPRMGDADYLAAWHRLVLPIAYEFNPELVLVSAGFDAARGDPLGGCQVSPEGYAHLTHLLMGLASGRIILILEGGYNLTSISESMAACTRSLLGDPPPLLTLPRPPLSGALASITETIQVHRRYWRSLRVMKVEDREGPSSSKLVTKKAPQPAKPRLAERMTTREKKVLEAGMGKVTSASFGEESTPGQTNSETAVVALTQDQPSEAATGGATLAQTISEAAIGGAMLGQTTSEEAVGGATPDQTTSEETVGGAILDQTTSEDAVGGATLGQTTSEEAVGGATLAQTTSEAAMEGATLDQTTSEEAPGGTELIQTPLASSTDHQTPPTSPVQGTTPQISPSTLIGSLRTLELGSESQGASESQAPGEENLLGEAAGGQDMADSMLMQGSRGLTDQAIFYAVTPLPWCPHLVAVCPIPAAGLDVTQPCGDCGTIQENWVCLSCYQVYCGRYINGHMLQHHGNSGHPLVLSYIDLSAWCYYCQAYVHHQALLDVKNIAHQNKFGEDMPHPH

HL-60 [7] = test: Induction of apoptosis in human HL-60 cells assessed as late apoptotic cells at 2 uM incubated for 24 hrs by propidium iodide and annexin-V FITC staining based FACS analysis (reference value: 4.8 %); assay type: functional
[8] = molecular target: Histone deacetylase 3 (Homo sapiens) (UniProt O15379); test: Inhibition of HDAC3 in human HL-60 cells assessed as increase in Ac-H3 level at 0.5 to 2 uM incubated for 24 hrs by Western blot analysis; assay type: cell-based; settings: dose 0.5-2 µM; procedure, shortened: as §1
Chain of Histone deacetylase 3 (Homo sapiens) (O15379 whole entry): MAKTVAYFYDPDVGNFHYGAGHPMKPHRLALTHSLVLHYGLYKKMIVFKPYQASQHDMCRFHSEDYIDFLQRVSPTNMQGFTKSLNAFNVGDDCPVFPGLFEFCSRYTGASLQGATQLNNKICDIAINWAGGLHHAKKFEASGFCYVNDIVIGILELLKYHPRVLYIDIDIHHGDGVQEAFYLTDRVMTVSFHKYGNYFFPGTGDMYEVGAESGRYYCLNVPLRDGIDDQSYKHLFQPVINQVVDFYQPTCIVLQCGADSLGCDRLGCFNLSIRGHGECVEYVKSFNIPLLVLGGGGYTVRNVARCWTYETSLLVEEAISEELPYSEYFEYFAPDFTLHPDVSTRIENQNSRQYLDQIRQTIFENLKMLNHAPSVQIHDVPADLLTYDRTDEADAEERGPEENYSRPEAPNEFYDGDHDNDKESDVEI

HL-60 [9] = test: Induction of apoptosis in human HL-60 cells assessed as cleavage of caspase-9 at 0.5 to 2 uM after 24 hrs Western blot analysis; assay type: functional, cell-based; settings: dose 0.5-2 µM; procedure, shortened: as §2
HL-60 [10] = test: Induction of apoptosis in human HL-60 cells assessed as early apoptotic cells at 1 uM incubated for 24 hrs by propidium iodide and annexin-V FITC staining based FACS analysis (reference value: 2.9 %); assay type: functional
HL-60 [11] = test: Induction of apoptosis in human HL-60 cells assessed as late apoptotic cells at 1 uM incubated for 24 hrs by propidium iodide and annexin-V FITC staining based FACS analysis (reference value: 4.2 %); assay type: functional
HL-60 [12] = test: Induction of apoptosis in human HL-60 cells assessed as late apoptotic cells at 8 uM incubated for 24 hrs by propidium iodide and annexin-V FITC staining based FACS analysis (reference value: 4.2 %); assay type: functional
[13] = Antitumor activity against mouse LL/2 cells inoculated in C57BL/6J mouse assessed as reduction of tumor weight at 100 mg/kg, ip administered for 12 days and measured at day 14 (reference value: 1.2 +/- 0.3 g); assay type: functional, Lewis lung carcinoma; settings: time 12 day
HL-60 [14] = test: Induction of apoptosis in human HL-60 cells assessed as early apoptotic cells at 8 uM incubated for 24 hrs by propidium iodide and annexin-V FITC staining based FACS analysis (reference value: 2.9 %); assay type: functional
HL-60 [15] = test: Induction of apoptosis in human HL-60 cells assessed as viable cells at 8 uM incubated for 24 hrs by propidium iodide and annexin-V FITC staining based FACS analysis (reference value: 92.05 %); assay type: functional; settings: read-out: Activity
[16] = Toxicity in mouse LL/2 cells inoculated C57BL/6J mouse assessed as effect on body weight by measuring end body weight at 100 mg/kg, ip administered for 12 days and measured for every 2 days (reference value: 17.8 +/- 0.7 g); assay type: organism-based; settings: in vivo, 288 h, time 12 day
[17] = Toxicity in mouse LL/2 cells inoculated C57BL/6J mouse assessed as effect on body weight by measuring initial body weight at 100 mg/kg, ip administered for 12 days and measured for every 2 days (reference value: 18.6 +/- 0.8 g); assay type: organism-based; settings: in vivo, 288 h, time 12 day

inhibition (Histone deacetylase 2): Active
inhibition [6]: Active
inhibition [8]: Active
Structure (SMILES): O=C(CCNC(=O)/C(Cc1ccc(O)c(Br)c1)=N/O)NO
Activity (HL-60 [1]): 12.6%
Activity (HL-60 [2]): 0.5%
Activity (HL-60 [3]): 7.3%
Activity (HL-60 [4]): 5.9%
Activity (HL-60 [5]): Active
Activity (HL-60 [7]): 21.9%
Activity (HL-60 [9]): Active

Structure (SMILES): O=C(NCCSSCCNC(=O)/C(Cc1ccc(O)c(Br)c1)=N/O)/C(Cc1ccc(O)c(Br)c1)=N/O [PSAMMAPLIN A]
Activity (HL-60 [10]): 2.6%
Activity (HL-60 [11]): 7.8%

Structure (SMILES): O=C(NCCS)/C(Cc1ccc(O)c(Br)c1)=N/O
Activity (HL-60 [12]): 25.1%
Activity [13]: 0.5 g
Activity (HL-60 [14]): 3.3%
viability at 8 µM (HL-60 [15]): 68.3%
Activity [16]: 16.9 g
Activity [17]: 18.6 g
